# Measurements as given in ChEMBL document CHEMBL4371031, “In Vitro Antiviral Activity of New Oxazoline Derivatives as Potent Poliovirus Inhibitors” (J Med Chem, 2019).
# What was measured:
# Format in all cases: functional, organism-based
# Conditions in all cases: Enterovirus C
# Poliovirus 1 = test: Antiviral activity against Poliovirus Sabin 1 infected in human HeLa cells assessed as reduction in virus-induced cytopathic effect after 72 hrs by crystal violet staining-based assay
# Method in brief: (§1)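 HeLa cells grown in MEM-10% FBS, seeded at 2x10^5 cells/mL in MEM-2% FBS and preincubated 24 h at 37°C, 5% CO2. Compound and virus were cross-titrated […] compound in 0.5 log10 steps (7-point curves), with duplicate wells and three replicate tests per virus. After 72 h at 37°C, cells were crystal violet stained and read at 590 nm. EC50 came from a four-parameter fit; if all virus dilutions gave >80% monolayer destruction, the value was […].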
# Poliovirus 2 = test: Antiviral activity against Poliovirus Sabin 2 infected in human HeLa cells assessed as reduction in virus-induced cytopathic effect after 72 hrs by crystal violet staining-based assay; method in brief: as §1
# Poliovirus 3 = test: Antiviral activity against Poliovirus Sabin 3 infected in human HeLa cells assessed as reduction in virus-induced cytopathic effect after 72 hrs by crystal violet staining-based assay
# Method in brief: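 HeLa cells grown in MEM-10% FBS, seeded at 2x10^5 cells/mL in MEM-2% FBS and held 24 h at 37°C, 5% CO2. Compound and virus were cross-titrated together on the cells starting at 10 µM compound, in 0.5 log10 steps, duplicate wells, three replicate tests per virus. Incubated 72 h at 37°C, stained with crystal violet, A590 read. EC50 from four-parameter fit.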
Compound,EC50 (Poliovirus 1),EC50 (Poliovirus 2),EC50 (Poliovirus 3)
Cc1ccc(C(=O)CCCCCc2ccc(C3=NCCO3)cc2)s1,> 10 µM,9.27 µM,9.07 µM
Cc1ccc(C(=O)c2cccc(CSc3ccc(C4=NCCO4)cc3)c2)s1,> 10 µM,> 10 µM,> 10 µM
Cc1ccc(C(=O)CCCCS(=O)(=O)c2ccc(C3=NCCO3)cc2)s1,> 10 µM,> 10 µM,> 10 µM
Cc1ccc(C(=O)CCCC#Cc2ccc(C3=NCCO3)cc2)s1,> 10 µM,9.09 µM,9.16 µM
C#CC[C@@H](C(=O)N[C@H](/C=C/C(=O)OCC)C[C@@H]1CCNC1=O)n1cccc(NC(=O)c2cc(C)on2)c1=O [IMOCITRELVIR],0.173 µM,0.305 µM,0.137 µM
N#Cc1ccc(NC(=O)c2cc3n(n2)C(C(F)(F)F)CC(c2cccs2)N3)cc1 (stereo unspecified),0.01 µM,0.026 µM,0.218 µM
Cc1ccc(C(=O)CCCC[S+]([O-])c2ccc(C3=NCCO3)cc2)s1 (racemic),> 10 µM,> 10 µM,> 10 µM
Cc1ccc(C(=O)c2cccc(COc3ccc(C4=NCCO4)cc3)c2)s1,> 10 µM,> 10 µM,> 10 µM
CCOC(=O)c1ccc(OCCC2CCN(c3ccc(C)nn3)CC2)cc1 [PIRODAVIR],0.0045 µM,0.005 µM,0.008 µM
Cc1ccc(C(=O)CCCCOc2ccc(C3=N[C@H](C)CO3)cc2)s1,> 100 µM,0.417 µM,1.32 µM
COc1ccc(OCc2ccc(COc3c(Cl)cccc3Cl)cc2)c(Cl)c1,0.017 µM,0.016 µM,0.02 µM
Cc1ccc(C(=O)CCCCSc2ccc(C3=N[C@H](C)CO3)cc2)s1,0.169 µM,0.302 µM,0.53 µM
